Assays:
[1] = molecular target: T1, Cyclin-dependent kinase 2 (Homo sapiens, UniProt P24941); test: Inhibition of human CDK2 by kinome scan method
[2] = molecular target: T2, Bromodomain-containing protein 4 (Homo sapiens, UniProt O60885); test: Inhibition of His6-tagged BRD4 bromodomain 2 (unknown origin) expressed in Escherichia coli Bl21(DE3) cells at 1 uM incubated for 4 hrs by FP assay relative to control
In short: (§1)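 Fluorescence polarization. Purified bromodomain (His6 tag removed with TEV, size-exclusion purified) equilibrated with fluorescent ligand. Compound or DMSO (2‰ final) then added and left 4 h at room temperature in the dark. Anisotropy read at ex 485/em 530 nm. IC50 values are means of at least two independent experiments; single-point inhibition tested at the listed concentration.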

[3] = AUC (0 to t) in ICR mouse at 3 mg/kg, ip and measured up to 24 hrs by TQ-S triple quadrupole mass spectrometric method; assay type: ADME, organism-based; parameters: route intraperitoneal, dose 3 mg/kg, time <=24; details: in vivo
In short: (§2)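 Male ICR mice (20 - 22 g, n = 3) dosed intraperitoneally, compound at 1 mg/mL in 1%DMSO/0.5%HPMC (5/95, v/v). EDTA plasma collected 0.25–24 h. 10 µL plasma treated with methanol:acetonitrile (1:1) containing internal standard, then centrifuged. LC-MS/MS on C18 UPLC. Parameters derived from composite mean plasma concentration-time data; Cmax is the maximum observed concentration and Tmax the time it is reached.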

[4] = Tmax in ICR mouse at 3 mg/kg, ip and measured up to 24 hrs by TQ-S triple quadrupole mass spectrometric method; assay type: ADME, organism-based; details: in vivo; in short: as §2
[5] = molecular target: T1, Cyclin-dependent kinase 2; test: Inhibition of human CDK2 at 1 uM by kinome scan method relative to control
In short: (§3)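 Eurofins DiscoveRx diversity kinase panel run at 1 µM. Inhibition values are means of at least two independent experiments.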

Homo sapiens = species on record: Homo sapiens; test: Selectivity ratio of IC50 for inhibition of human CDK2 to IC50 for inhibition of human CDK9
[6] = Half life in ICR mouse at 3 mg/kg, ip and measured up to 24 hrs by TQ-S triple quadrupole mass spectrometric method; assay type: ADME, organism-based; details: in vivo; in short: as §2
[7] = molecular target: T3, Cyclin-dependent kinase 9 (Homo sapiens, UniProt P50750); test: Inhibition of CDK9 in human HCT-116 cells assessed as reduction in phosphorylation of […] protein expression at 50 to 500 nM after 24 hrs by Western blot analysis; assay type: cell-based; details: dose nM 50-500, time 24.0 hrs
In short: (§4)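 HCT-116 cells plated 24 h, then treated 24 h at 0, 50, 100, 250 or 500 nM. Lysates immunoblotted for p-AR and p-RNA Pol II CTD with GAPDH as loading control; bands quantified and normalized.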

[8] = molecular target: T3, Cyclin-dependent kinase 9; test: Inhibition of CDK9 in human HCT-116 cells assessed as reduction in phosphorylation of AR protein expression at 50 to 500 nM after 24 hrs by Western blot analysis; assay type: cell-based; details: dose nM 50-500, time 24.0 hrs; in short: as §4
[9] = molecular target: T2, Bromodomain-containing protein 4; test: Inhibition of His6-tagged BRD4 bromodomain 1 (unknown origin) expressed in Escherichia coli Bl21(DE3) cells incubated for 4 hrs by FP assay; in short: as §1
[10] = molecular target: Bromodomain-containing protein 2 (Homo sapiens) (UniProt P25440); test: Inhibition of His6-tagged BRD2 bromodomain 2 (unknown origin) expressed in Escherichia coli Bl21(DE3) cells at 1 uM incubated for 4 hrs by FP assay relative to control; in short: as §1
[11] = molecular target: Bromodomain-containing protein 2 (Homo sapiens) (UniProt P25440); test: Inhibition of His6-tagged BRD2 bromodomain 1 (unknown origin) expressed in Escherichia coli Bl21(DE3) cells at 1 uM incubated for 4 hrs by FP assay relative to control; in short: as §1
[12] = molecular target: Cyclin-dependent kinase 1 (Homo sapiens) (UniProt P06493); test: Inhibition of human CDK1 at 1 uM by kinome scan method relative to control; in short: as §3
[13] = Elimination rate constant in ICR mouse at 3 mg/kg, ip and measured up to 24 hrs by TQ-S triple quadrupole mass spectrometric method; assay type: ADME, organism-based; details: in vivo; in short: as §2
[14] = molecular target: T3, Cyclin-dependent kinase 9; test: Inhibition of human CDK9 by mobility shift assay relative to control
In short: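 Recombinant CDK9 incubated with compound and CTD3 peptide substrate. Activity read by Caliper mobility-shift; Dinaciclib served as positive control. IC50 values are means of at least two independent experiments.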

[15] = Cmax in ICR mouse at 3 mg/kg, ip and measured up to 24 hrs by TQ-S triple quadrupole mass spectrometric method; assay type: ADME, organism-based; parameters: route intraperitoneal, dose 3 mg/kg, time <=24; details: in vivo; in short: as §2
[16] = AUC (0 to infinity) in ICR mouse at 3 mg/kg, ip and measured up to 24 hrs by TQ-S triple quadrupole mass spectrometric method; assay type: ADME, organism-based; parameters: route intraperitoneal, dose 3 mg/kg, time <=24; details: in vivo; in short: as §2

T3 sequence (P50750 whole entry): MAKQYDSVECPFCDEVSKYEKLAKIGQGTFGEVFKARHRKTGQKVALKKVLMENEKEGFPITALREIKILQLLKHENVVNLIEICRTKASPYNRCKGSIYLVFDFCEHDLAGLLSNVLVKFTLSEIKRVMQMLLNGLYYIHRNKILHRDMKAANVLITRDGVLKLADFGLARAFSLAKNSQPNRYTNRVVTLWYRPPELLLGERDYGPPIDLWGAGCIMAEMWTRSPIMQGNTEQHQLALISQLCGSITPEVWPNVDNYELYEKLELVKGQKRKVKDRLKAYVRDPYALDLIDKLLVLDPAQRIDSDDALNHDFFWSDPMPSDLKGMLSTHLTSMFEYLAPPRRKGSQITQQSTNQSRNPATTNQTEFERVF
Chain of Bromodomain-containing protein 2 (Homo sapiens) (P25440 whole entry, looked up): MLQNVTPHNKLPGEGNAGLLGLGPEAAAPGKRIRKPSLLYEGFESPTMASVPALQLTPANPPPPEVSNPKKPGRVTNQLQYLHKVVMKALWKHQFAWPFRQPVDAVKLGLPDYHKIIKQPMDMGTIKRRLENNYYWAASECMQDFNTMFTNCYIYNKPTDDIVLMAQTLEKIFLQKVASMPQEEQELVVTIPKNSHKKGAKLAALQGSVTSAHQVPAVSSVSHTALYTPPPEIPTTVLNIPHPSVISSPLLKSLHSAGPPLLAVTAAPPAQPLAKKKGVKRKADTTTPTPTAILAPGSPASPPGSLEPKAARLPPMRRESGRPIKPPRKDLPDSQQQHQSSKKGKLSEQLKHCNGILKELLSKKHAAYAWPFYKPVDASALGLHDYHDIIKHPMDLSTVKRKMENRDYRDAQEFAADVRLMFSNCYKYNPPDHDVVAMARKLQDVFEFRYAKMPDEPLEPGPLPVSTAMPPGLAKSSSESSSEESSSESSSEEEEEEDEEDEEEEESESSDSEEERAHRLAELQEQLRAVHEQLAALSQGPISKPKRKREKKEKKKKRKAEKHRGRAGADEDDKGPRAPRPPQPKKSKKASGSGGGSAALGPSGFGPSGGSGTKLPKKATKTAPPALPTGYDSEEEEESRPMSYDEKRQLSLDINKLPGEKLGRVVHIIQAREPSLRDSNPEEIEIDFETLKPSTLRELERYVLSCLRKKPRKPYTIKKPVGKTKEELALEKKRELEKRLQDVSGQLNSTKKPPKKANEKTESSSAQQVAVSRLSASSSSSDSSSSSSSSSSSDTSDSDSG
Chain of Cyclin-dependent kinase 1 (Homo sapiens) (P06493 whole entry, looked up): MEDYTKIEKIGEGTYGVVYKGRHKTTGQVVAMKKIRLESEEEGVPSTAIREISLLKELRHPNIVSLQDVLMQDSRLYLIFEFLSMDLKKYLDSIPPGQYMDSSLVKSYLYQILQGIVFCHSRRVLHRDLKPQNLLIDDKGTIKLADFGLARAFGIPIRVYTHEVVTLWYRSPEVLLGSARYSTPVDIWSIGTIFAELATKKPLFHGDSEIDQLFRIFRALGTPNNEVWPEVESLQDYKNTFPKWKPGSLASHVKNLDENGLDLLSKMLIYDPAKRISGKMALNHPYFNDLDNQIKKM

## CC(C)N1c2cc(Nc3nccc(-c4cncc5ccccc45)n3)ccc2N(C)C(=O)[C@H]1C
[1]
  IC50: 169 nM
[2]
  inhibition: < 12%
[3]
  AUC(0-t) at 24 h: 757 ng·h/mL
[4]
  Tmax: 11.6 min
[5]
  inhibition: 90%
Homo sapiens
  Ratio IC50: 8
[6]
  half-life: 28.8 min
[7]
  inhibition: Dose-dependent effect
[8]
  inhibition: Dose-dependent effect
[9]
  IC50: 12.7 nM
[10]
  inhibition: < 12%
[11]
  inhibition: < 12%
[12]
  inhibition: 90%
[13]
  k el at 24 h: 0.000403 s⁻¹
[14]
  IC50: 22.4 nM
[15]
  Cmax: 1370 ng/mL
[16]
  AUC(0-inf): 759 ng·h/mL

From ChEMBL document CHEMBL4725348, “Rational Design and Evaluation of 6-(Pyrimidin-2-ylamino)-3,4-dihydroquinoxalin-2(1H)-ones as Polypharmacological Inhibitors of BET and Kinases” (J Med Chem, 2020)
